These results are taken from ChEMBL document CHEMBL1157095, “Antimalarial versus cytotoxic properties of dual drugs derived from 4-aminoquinolines and Mannich bases: interaction with DNA” (J Med Chem, 2010).

The structures appear in SMILES notation.

Format in all cases: functional, organism-based
For assay [1], the system named is Plasmodium falciparum. The experiment in a line: Antiplasmodial activity against chloroquine-susceptible Plasmodium falciparum 3D7 infected in human erythrocytes assessed as inhibition of [3H]hypoxanthine uptake after 48 hrs. An outline of the steps:
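Culture in RPMI 1640 with 10% human serum, 25 mM HEPES, 25 mM NaHCO3, A-positive blood, 10% O2/5% CO2/85% N2, 37 C. Isotopic microtest: 0.5% parasitemia, 1.5% hematocrit, 1 μCi tritiated hypoxanthine at time zero, 48 h; freeze-thaw lysis, filter harvest, scintillation count. IC50 = 50% uptake versus drug-free control, nonlinear regression of log dose-response curves.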

Assay [2] concerns Plasmodium falciparum. Briefly: Antiplasmodial activity against chloroquine-susceptible Plasmodium falciparum D6 infected in human erythrocytes assessed as inhibition of [3H]hypoxanthine uptake after 48 hrs. In outline: (§1)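 Strains were cultured in A-positive human blood in RPMI 1640 with 10% human serum, 25 mM HEPES and 25 mM NaHCO3, under 10% O2/5% CO2/85% N2 at 37 °C. Microtests used 0.5% parasitemia and 1.5% hematocrit. Tritiated hypoxanthine (1 μCi/well) was added at time zero, then 48 h incubation, freeze-thaw, harvest and scintillation counting. IC50 was taken by nonlinear regression against drug-free controls.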

Assay [3] relates to Plasmodium falciparum. Briefly: Antiplasmodial activity against chloroquine-susceptible Plasmodium falciparum 8425 infected in human erythrocytes assessed as inhibition of [3H]hypoxanthine uptake after 48 hrs. In outline: as §1
Assay [4] has as its system Plasmodium falciparum. Briefly: Antiplasmodial activity against chloroquine-susceptible Plasmodium falciparum Voll infected in human erythrocytes assessed as inhibition of [3H]hypoxanthine uptake after 48 hrs. An outline of the steps: as §1
Assay [5] has as its system Plasmodium falciparum. Briefly: Antiplasmodial activity against chloroquine-susceptible Plasmodium falciparum L1 infected in human erythrocytes assessed as inhibition of [3H]hypoxanthine uptake after 48 hrs. In outline: as §1
For assay [6], the system named is Plasmodium falciparum. Briefly: Antiplasmodial activity against chloroquine-susceptible Plasmodium falciparum PA infected in human erythrocytes assessed as inhibition of [3H]hypoxanthine uptake after 48 hrs. An outline of the steps:
as §1

Assay [7] deals with Plasmodium falciparum. Briefly: Antiplasmodial activity against chloroquine-susceptible Plasmodium falciparum Bres infected in human erythrocytes assessed as inhibition of [3H]hypoxanthine uptake after 48 hrs. An outline of the steps: as §1
The test system of assay [8] is Plasmodium falciparum. Briefly: Antiplasmodial activity against chloroquine-susceptible Plasmodium falciparum FCR3 infected in human erythrocytes assessed as inhibition of [3H]hypoxanthine uptake after 48 hrs. An outline of the steps: as §1
For assay [9], the system named is Plasmodium falciparum. The experiment in a line: Antiplasmodial activity against chloroquine-susceptible Plasmodium falciparum W2 infected in human erythrocytes assessed as inhibition of [3H]hypoxanthine uptake after 48 hrs. An outline of the steps:
as §1

In assay [10] the test system is Plasmodium falciparum. Briefly: Antiplasmodial activity against chloroquine-susceptible Plasmodium falciparum K2 infected in human erythrocytes assessed as inhibition of [3H]hypoxanthine uptake after 48 hrs. In outline: as §1
Assay [11] relates to Plasmodium falciparum. Briefly: Antiplasmodial activity against chloroquine-susceptible Plasmodium falciparum K14 infected in human erythrocytes assessed as inhibition of [3H]hypoxanthine uptake after 48 hrs. In outline: as §1
The test system of assay [12] is Plasmodium falciparum. The experiment in a line: Antiplasmodial activity against chloroquine-susceptible Plasmodium falciparum FCM29 infected in human erythrocytes assessed as inhibition of [3H]hypoxanthine uptake after 48 hrs. In outline: as §1

As for `CCNCc1cc(Nc2ccnc3cc(Cl)ccc23)ccc1O` [DESETHYL AMODIAQUINE], the IC50 (in general, the midpoint of a concentration-inhibition curve) in assay [1] turned out to be 0.0195 µM; in [2], 0.0175 µM; in [3], 0.0264 µM; in assay [4], 0.0775 µM; in assay [5] it was 0.0861 µM; in [6], 0.0728 µM. In addition, the IC50 in assay [7] is 0.1 µM; in assay [8], 0.0791 µM; in [9] it was 0.146 µM; in assay [10], 0.0912 µM; in assay [11], 0.16 µM; in assay [12], 0.318 µM. The IC90 (in general, the point of the concentration-response curve where the effect stands at 90%) was 0.0314 µM in assay [1]; 0.037 µM in assay [2]; 0.0414 µM in [3]; 0.113 µM in [4]; 0.125 µM in assay [5]; 0.106 µM in assay [6]. Also, the concentration for an effect of 90% (IC90) is 0.143 µM in assay [7]; 0.13 µM in assay [8]; 0.202 µM in [9]; 0.144 µM in assay [10]; 0.22 µM in [11]; 0.407 µM in [12].

With `C=C[C@H]1CN2CC[C@H]1C[C@H]2[C@H](O)c1ccnc2ccc(OC)cc12` [QUININE], the IC50 in [1] was 0.104 µM; in [2] it was 0.0618 µM; in [3], 0.13 µM; in assay [4] it was 0.422 µM; in assay [5] it was 0.531 µM; in assay [6], 0.627 µM. The IC50 came out at 0.689 µM in [7]; 0.665 µM in assay [8]; 0.684 µM in assay [9]; 0.619 µM in assay [10]; 0.495 µM in assay [11]. The IC90 in assay [1] is 0.597 µM; in assay [2], 0.465 µM; in assay [3] it was 0.39 µM; in assay [4], 0.843 µM; in assay [5] it was 0.995 µM; in assay [6] it was 1.11 µM. For the same compound, the IC90 in [7] is 0.614 µM; in assay [8], 1.11 µM; in assay [9], 1.25 µM; in [10], 1.51 µM; in assay [11], 1.64 µM; in assay [12] it was 1.2 µM.
